Test results published in ChEMBL document CHEMBL4513216, “Probing the Open Global Health Chemical Diversity Library for Multistage-Active Starting Points for Next-Generation Antimalarials” (ACS Infect Dis, 2020).

Assay: Toxicity liver stage against HepG2, at 10uM
Type: cell-based
Parameters: test concentration 10 uM, cell line HepG2-A16-CD81EGFP
Conditions: human, HepG2-A16-CD81EGFP cells; read-out: INHIBITION
How it was run: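 Uninfected HepG2-A16-CD81EGFP cells, 3 × 10^3 per well, 1536-well, plated on prespotted compound at 10 μM final, parasite-free screening media added to match infected plates; puromycin 10 μM positive, DMSO 0.5% negative; run in parallel with 48 h PbLuc assay at 37 °C, 5% CO2; viability by CellTiter-Glo luminescence, normalized to controls.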

Structure (SMILES) | cytotoxicity at 10 µM
O=C(O)C1CCCN1c1nc(-c2ccc(Cl)c(Cl)c2)cc(C(F)(F)F)n1 (stereo not given) | 32.1%
CN1CC=C(c2noc(CCC(=O)N3CCc4ccccc4C3)n2)CC1 | 6.97%
CC(C)n1ccc2c(NC(=O)c3n[nH]c4c3CCC4)cccc21 | 7.64%
COc1ccc(CC(C)(O)CNC(=O)Cc2ccc(F)cc2)cc1 (stereo not given) | 3.91%
O=C(Nc1cnc(N2CCOCC2)nc1)c1ccc(C(F)(F)F)cc1 | 9.94%
Cc1ccc(S(=O)(=O)N2CCC(Oc3ccccn3)CC2)c(C)c1 | 26.3%
Cc1c(C)n(Cc2ccncc2)c2nc3c(c(N)c12)CCCCCC3 | 9.18%
COc1ccc(NC2CCc3c2[nH]c(=O)n(C2CCCCC2)c3=O)cc1 (stereo not given) | 2%
CC(C)c1nnc2ccc(N3CCC(C(=O)Nc4nccs4)CC3)nn12 | 42.6%
CCC1=NC(SCC(=O)c2ccccc2)c2cc(CC)sc2N1 (stereo not given) | -12.5%
CCCc1nc(N2CCCCCC2)c2c(n1)c(C)nn2CC | 39.4%
Fc1ccccc1-c1nnn(CCCc2nn[nH]n2)n1 | -4.3%
Cc1cc2c(cc1Cl)C=CC1(CCN(CC(=O)NC3CCCC3)CC1)O2 | 17%
Cc1ccc(Oc2c(F)cccc2OC[C@@H](N)CC(C)C)cc1 | -8.94%
Cc1nn(C)cc1C1=NS(=O)(=O)N(C)C(C(=O)Nc2ccc(Cl)cc2)=C1 | 7.9%
Nc1cc(CCC2CN(Cc3ccc4cc[nH]c4c3)CCO2)ccn1 (stereo not given) | -10.6%
Cc1ccc(S(=O)(=O)N2C[C@H]3C[C@H](NC(=O)c4ccnn4C)[C@H]3C2)cc1 | 85.2%
NS(=O)(=O)c1ccc(NCc2ccccc2)cc1C(F)(F)F | 3.85%
Fc1ccc(CNCc2cc(Br)c3c(c2)OCO3)cc1 | 0.658%
CCc1cnc(COc2ccc(OC3CCCCNC3=O)cc2)o1 (stereo not given) | 0.318%
CNC(=O)CCOC(=O)c1cccc(-n2cccn2)c1 | -39.6%
CCc1nc(CN2CCN(C(=O)c3cc(C)nn3C)CC2)cs1 | 3.83%

Structure (SMILES) | cytotoxicity at 10 µM
Cc1cc(N(C)CC2COc3ccccc3O2)nc(N)n1 (stereo not given) | 17.6%
Cc1noc(C)c1C(=O)N(C)C(C)c1cccnc1 (stereo not given) | 0.363%
CCn1nc2c(cc1=O)CN(c1ncnc3sccc13)CC2 | 47.5%
O=C(Nc1ccncc1)NC1CCN(c2ccccc2OC(F)F)C1 (stereo not given) | 15.6%
COc1ccnc(N2CCCN(c3nc(C4CC4)ns3)CC2)n1 | 0.142%
CCC(=O)NC1CCCN(C(=O)c2ccc(OCC3CC3)nc2)C1 (stereo not given) | 15.2%
Cc1ncc(C(=O)NCCNc2ncnc3sccc23)s1 | 27.6%
CCCC(=O)N(C)c1cccc2ncccc12 | 3.94%
Cc1cccc(OCC(O)CN2CCN(c3nccs3)CC2)c1 (stereo not given) | 16.5%
Cc1cnn(CC2CN(CCCS(=O)(=O)N(C)C)CCO2)c1 (stereo not given) | -2.71%
Cc1[nH]ncc1CCCNC(=O)Nc1ccc(F)cc1 | 3.91%
O=c1[nH]ncc(NCCOc2ccc3c(c2)CCC3)c1Cl | 34.5%
Fc1ccc(CN2CCCC2Cn2cncn2)c2ncccc12 (stereo not given) | 11.7%
Cc1ccc(-c2n[nH]cc2CNCCn2cccn2)o1 | -11.2%
Fc1ccc(-c2n[nH]cc2CNCCn2cccn2)cc1 | 8.1%
Cc1nc(C)n(CC2CCCN2CC(=O)NCCC2=CCCCC2)n1 (stereo not given) | -0.527%
O=C(c1cc(F)cc2[nH]cnc12)N1CCCCC1Cn1cccn1 (stereo not given) | 16.5%
CNC(=O)Cc1nc(CNc2ccc(SC)c(F)c2)cs1 | -1.99%
CCNC(=O)N1CCC(NC(=O)NCCc2cccc(C)c2)C1 (stereo not given) | -42.2%
Cc1ccc(-c2ncc(CNc3cnccc3CO)s2)cc1 | -7.65%
CCCNC(=O)c1cccc(CNCc2csc(C(C)(C)C)n2)c1 | 12.3%
COCC(O)CNc1ccc(C#N)cc1C(F)(F)F (stereo not given) | 13.3%

Structure (SMILES) | cytotoxicity at 10 µM
Cc1nnc2n1CCN(CC(O)CN1CCC(C)CC1)C2 (stereo not given) | 2.78%
O=C1C(N2CC[C@@H](O)C2)CCCN1Cc1cccc(C(F)(F)F)c1 (stereo not given in full) | 1.22%
CCc1ccc(CNC(=O)c2ccc(N3CCOC3=O)cc2)s1 | 22.5%
Cc1nc(CN2CCCC(Nc3ncnc4ccsc34)C2)no1 (stereo not given) | 42.2%
Cc1ccc(OCC(O)CN(C)CC(=O)Nc2cc(C)on2)c(C)c1 (stereo not given) | -17.3%
O=C(c1ccc(Br)s1)N1CCN(Cc2ccc(OC(F)(F)F)cc2)CC1 | 23.1%
Cc1n[nH]cc1CNc1ccc2c(c1)CN(C(=O)OC(C)(C)C)CC2 | 14.9%
CN(Cc1ccc(N2CCCCC2)cc1)Cc1noc(C(C)(C)C)n1 | 12.5%
CC(=O)N1CCC(c2nc3ccc(-c4cccc(F)c4)cn3n2)CC1 | 12.4%
COCC(=O)N1CCC2(CC1)CN(CC1CC1)c1ccc(F)cc12 | -103%
O=S(=O)(c1ccccc1)N1CCC2(CCCN2Cc2cccc(F)c2)C1 (stereo not given) | -68.4%
O=C(N1CCCC1)N1C[C@@H]2CN(Cc3ccoc3)CCO[C@@H]2C1 | -76.7%
O=C(c1cccs1)N1C[C@H]2CCC[C@@]2(COCC2CCOCC2)C1 | -68.9%
Cc1ncc(-c2ccnc(NCCO)n2)c(C2CCCCC2)n1 | -11%
CCc1ccc(-c2ncc3c(n2)N(C)CCN(CCN(C)C)C3=O)cc1 | -9.52%
CCC(Nc1nc(C)nc2onc(C)c12)c1cccs1 (stereo not given) | 52.4%
COCCc1noc(C2CCCN(c3ncnc4c3CCC4)C2)n1 (stereo not given) | 19.3%
COc1ccc(C(=O)C2CCCN(Cc3cccc(F)c3)C2)c(OC)c1 (stereo not given) | 6.4%
CCCc1nnc(N2CCC(N3CCCC3)CC2)o1 | -16.3%
COCCC1(C(=O)O)CCCN(C(=O)c2cc(F)ccc2OC)C1 (stereo not given) | -11.4%
CN1CCCC2(CC1)CCN(C(=O)CCc1ccccc1F)CC2 | -5.95%
O=C(O)[C@@H]1CN(C(=O)Cc2ccccc2Cl)C[C@H]1C1CC1 | 9.53%

Structure (SMILES) | cytotoxicity at 10 µM
N[C@@H]1c2ccccc2C2(CCN(c3ccc(C(F)(F)F)cn3)CC2)[C@H]1O | -5.78%
CC(C)c1noc(CN(Cc2cccnc2)C2CN3CCC2CC3)n1 (stereo not given) | 17.2%
COc1ccnc(CNc2nc(C)nc3ccsc23)c1 | 40.5%
C[C@@H](O)[C@H](NC(=O)c1csc2nc(-c3ccccc3F)cn12)C(N)=O | 2.37%
Nc1nc(NCCO)cc(N2CCc3c([nH]c4ccccc34)C2)n1 | 11.9%
CN(Cc1ccn[nH]1)Cc1c[nH]nc1-c1ccc(F)cc1 | -6.41%
Cc1cnc(C)c(N2CCC(c3nnc(CN(C)C)n3C3CC3)CC2)n1 | -0.918%
O=C(NCc1cnn2cccnc12)c1cccc(CC2CCNCC2)c1 | -44.5%
COCCN1CC2(CCCN(c3ncc(Cl)cc3F)C2)CCC1=O (stereo not given) | 21.8%
Cc1cc(NCc2cc(C)oc2C(F)(F)F)n2nc(C)cc2n1 | 49.1%
Cc1cc(NCc2cc3n(n2)CCCN(C(=O)C2CCC2)C3)nc(N)n1 | -146%
O=c1cc(N2CCNCC2)cnn1Cc1noc(C2CCCC2)n1 | -53.5%
Cn1ncc(NC(=O)Cn2cc(-c3ccc(F)cn3)cn2)n1 | 7.16%
COc1ccc(OC)c(C2CCN(c3ccc4cc[nH]c4n3)C2)c1 (stereo not given) | -1.6%
COc1cccc(-c2noc3c2CN(c2nc(C)ncc2C)CC3)c1 | 45.1%
CCN(CC)C(CNCc1ccc(O)cc1)c1ccco1 (stereo not given) | 1.29%
O=C(Cc1nc(-c2ccncc2)n[nH]1)N1CCOCC1 | -0.749%
Cc1ccc(CN2CCN(c3nc4c(s3)c(C)nn4C)C(C)C2=O)cc1 (stereo not given) | 76.5%
COCCCNC(=O)Cc1nc(-c2ccncc2)n[nH]1 | -9.72%
O=C1[C@@H]2CN(Cc3cc4ccccc4o3)C[C@]2(C(=O)O)CN1CC1CC1 | -5.22%
CC1CCN(CCCNC(=O)c2ccc(N(C)S(C)(=O)=O)cc2Cl)CC1 | -0.488%
CCc1ccc(C2CC(=O)Nc3c2c(=O)[nH]n3C(C)C)cc1 (stereo not given) | -6.87%

Structure (SMILES) | cytotoxicity at 10 µM
COc1cccc2c1OCC(NCCc1cnn(-c3ccccc3)c1)C2 (stereo not given) | -0.6%
Cn1ncc2c(NCCOc3ccc(F)cc3)nc(C3CCCC3)nc21 | 6.1%
O=C(c1ccc(C2CCCO2)s1)N1CCN(c2ccccc2F)CC1 (stereo not given) | -15.1%
CC(C)OCc1ccc(CNc2cncc(-n3cccn3)n2)cc1 | 43.8%
Cc1nc(CN2CCCC2c2noc(C3CC3)n2)nc2ccccc12 (stereo not given) | -19%
CNc1cc2c(nn1)CCN(C(=O)c1cc(C)n(C3CC3)c1C)C2 | -14.4%
Cc1cc(C)n(CC2CN(Cc3nc4ccccc4s3)CCO2)n1 (stereo not given) | 3.93%
COc1ccccc1OCCN1CCCCC1Cn1cncn1 (stereo not given) | -32.7%
CC1CCCN(Cc2csc(-c3ncccn3)n2)CC1 (stereo not given) | 2.73%
CC(C)Cc1noc(CN2CCN(CCOc3ccc(Cl)cc3)CC2)n1 | 24%
CCc1cccc(N2CCC(NC(=O)c3cc[nH]n3)CC2)c1 | 3.08%
c1ccc(OCCNC2=NCCCN2)cc1 | -2.34%
Cc1ccc(O)c(CN(CCCn2ccnc2)Cc2ccc(C)s2)c1 | -25.8%
Fc1ccc(CN2CCC3(CC2)CN(c2ccccn2)CCO3)cc1 | -0.359%
O=C(c1ccsc1)N1C[C@@H]2CCN(c3cccnc3)C[C@@H]2C1 | -69.3%
CC(C)(C)CN1CCCC12CCN(S(=O)(=O)c1ccccc1)C2 (stereo not given) | -67.5%
Cc1ccc(O[C@@H]2C[C@H]3CN(c4ncc(F)cn4)CCN3C2)cc1 | 35.3%
Fc1cccc(N2CCCC3(CN(Cc4ccco4)CCO3)C2)c1 (stereo not given) | -63.5%
CN(C)CCN1C2(CCN(Cc3nccs3)C2)c2ccccc2S1(=O)=O (stereo not given) | -71.8%
O=C1COC2(CCN(CC3CC3)CC2)CN1c1ccsc1 | -79.2%
O=C(c1ccco1)N1CCC2(CCCN(c3ncccn3)C2)C1 (stereo not given) | -105%
O=C1[C@@H]2CC[C@@H](CN(c3ncnc4ccsc34)C2)N1CC1CC1 | 15.2%
